Measured values from ChEMBL document CHEMBL1154951, “Discovery of potent and bioavailable GSK-3beta inhibitors” (Bioorg Med Chem Lett, 2010).
≈ marks a conversion by molar mass, not a printed value. Calls of active or inactive are those of the source. The calls are words filed in the database; no cut-off is given here.

Legend:
[1] = molecular target: Glycogen synthase kinase-3 beta (Homo sapiens, UniProt P49841); assay: Inhibition of human recombinant GSK3-beta assessed as [gamma33]ATP transfer to biotinylated CREB-peptide substrate after 1 hr by scintillation counting
[2] = molecular target: Protein kinase C alpha type (Homo sapiens, UniProt P17252); assay: Inhibition of PKCalpha
[3] = tested on: Mus musculus; assay: Cmax in mouse at 10 mg/kg, ip; format: ADME, organism-based; design: dose 10 mg/kg, route intraperitoneal; details: in vivo, BLD = below limit of detection
[4] = Aqueous solubility at pH 6.6; format: physicochemical
[5] = tested on: Mus musculus; assay: AUC in mouse at 10 mg/kg, ip; format: ADME, organism-based, Plasma; design: dose 10 mg/kg, route intraperitoneal; details: in vivo, BLD = below limit of detection
[6] = molecular target: Mitogen-activated protein kinase 7 (Homo sapiens, UniProt Q13164); assay: Inhibition of ERK5
How it was run: (§1)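 Affinity measured as a binding constant (Kd) in a quantitative competition binding assay, not as a catalytic activity read-out. An 11-point concentration curve was run for each kinase. Kd values are given in µM. Each value is also expressed as a ratio over the Kd for GSK3b.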

[7] = molecular target: Dual specificity protein kinase TTK (Homo sapiens, UniProt P33981); assay: Inhibition of TTK; how it was run: as §1
[8] = molecular target: Cyclin-dependent kinase 5 (Homo sapiens, UniProt Q00535); assay: Inhibition of CDK5; how it was run: as §1
[9] = molecular target: Interferon-induced, double-stranded RNA-activated protein kinase (Homo sapiens, UniProt P19525); assay: Inhibition of PRKR
How it was run: (§2)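 Competition binding assay giving binding constant (Kd) from an 11-point quantitative affinity curve against each kinase in a selectivity panel; values reported in µM and as ratio over GSK3b.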

[10] = molecular target: Aurora kinase C (Homo sapiens, UniProt Q9UQB9); assay: Inhibition of AURKC; how it was run: as §1
[11] = molecular target: Serine/threonine-protein kinase PLK1 (Homo sapiens, UniProt P53350); assay: Inhibition of PLK1; how it was run: as §1
[12] = molecular target: Aurora kinase A (Homo sapiens, UniProt O14965); assay: Inhibition of AURKA; how it was run: as §2
[13] = molecular target: Mitogen-activated protein kinase 6 (Homo sapiens, UniProt Q16659); assay: Inhibition of ERK3; how it was run: as §1
[14] = molecular target: Aurora kinase B (Homo sapiens, UniProt Q96GD4); assay: Inhibition of AURKB; how it was run: as §1
[15] = molecular target: Serine/threonine-protein kinase PLK3 (Homo sapiens, UniProt Q9H4B4); assay: Inhibition of PLK3; how it was run: as §1
[16] = molecular target: Cyclin-dependent kinase 19 (Homo sapiens, UniProt Q9BWU1); assay: Inhibition of CDK11; how it was run: as §1
[17] = molecular target: Mitogen-activated protein kinase 3 (Homo sapiens, UniProt P27361); assay: Inhibition of ERK1; how it was run: as §1
[18] = molecular target: Mitogen-activated protein kinase 1 (Homo sapiens, UniProt P28482); assay: Inhibition of ERK2; how it was run: as §1
[19] = molecular target: Mitogen-activated protein kinase 4 (Homo sapiens, UniProt P31152); assay: Inhibition of ERK4; how it was run: as §1
[20] = molecular target: Cyclin-dependent kinase 8 (Homo sapiens, UniProt P49336); assay: Inhibition of CDK8; how it was run: as §1
[21] = tested on: Rattus norvegicus; assay: Antiosteoporosis activity in ovariectomized rat assessed as increase in bone mineral density in L5 vertebra at 30 mg/kg, po QD for 3 weeks by bone densitometer relative to control; format: functional, organism-based; design: dose 30 mg/kg
[22] = tested on: Rattus norvegicus; assay: Antiosteoporosis activity in ovariectomized rat assessed as increase in bone mineral density in whole femur at 30 mg/kg, po QD for 3 weeks by bone densitometer relative to control; format: functional, organism-based; design: dose 30 mg/kg
[23] = tested on: Rattus norvegicus; assay: Antiosteoporosis activity in ovariectomized rat assessed as increase in bone mineral density in proximal tibia at 30 mg/kg, po QD for 3 weeks by bone densitometer relative to control; format: functional, organism-based; design: dose 30 mg/kg
[24] = tested on: Rattus norvegicus; assay: Antiosteoporosis activity in ovariectomized rat assessed as increase in bone mineral density in distal femur at 30 mg/kg, po QD for 3 weeks by bone densitometer relative to control; format: functional, organism-based; design: dose 30 mg/kg
[25] = molecular target: Glycogen synthase kinase-3 alpha (Homo sapiens, UniProt P49840); assay: Inhibition of GSK3alpha; how it was run: as §1
[26] = molecular target: Dual specificity protein kinase CLK2 (Homo sapiens, UniProt P49760); assay: Inhibition of CLK2; how it was run: as §1
[27] = molecular target: Dual specificity protein kinase CLK1 (Homo sapiens, UniProt P49759); assay: Inhibition of CLK1; how it was run: as §1
[28] = molecular target: Mitogen-activated protein kinase 15 (Homo sapiens, UniProt Q8TD08); assay: Inhibition of ERK8; how it was run: as §1
[29] = molecular target: Cyclin-dependent kinase 7 (Homo sapiens, UniProt P50613); assay: Inhibition of CDK7; how it was run: as §1
[30] = molecular target: Cyclin-dependent kinase 17 (Homo sapiens, UniProt Q00537); assay: Inhibition of PCTK2; how it was run: as §1
[31] = molecular target: Cyclin-dependent kinase 3 (Homo sapiens, UniProt Q00526); assay: Inhibition of CDK3; how it was run: as §2
[32] = molecular target: Dual specificity tyrosine-phosphorylation-regulated kinase 1B (Homo sapiens, UniProt Q9Y463); assay: Inhibition of DYRK1B; how it was run: as §2
[33] = molecular target: Dual specificity protein kinase CLK4 (Homo sapiens, UniProt Q9HAZ1); assay: Inhibition of CLK4; how it was run: as §1
[34] = molecular target: Cyclin-dependent kinase 18 (Homo sapiens, UniProt Q07002); assay: Inhibition of PCTK3; how it was run: as §1
[35] = molecular target: Cyclin-dependent kinase 2 (Homo sapiens, UniProt P24941); assay: Inhibition of CDK2; how it was run: as §1
[36] = molecular target: Serine/threonine-protein kinase 16 (Homo sapiens, UniProt O75716); assay: Inhibition of STK16; how it was run: as §1
[37] = molecular target: Dual specificity protein kinase CLK3 (Homo sapiens, UniProt P49761); assay: Inhibition of CLK3; how it was run: as §1
[38] = molecular target: Serine/threonine-protein kinase PLK4 (Homo sapiens, UniProt O00444); assay: Inhibition of PLK4; how it was run: as §1
[39] = molecular target: Cyclin-dependent kinase 9 (Homo sapiens, UniProt P50750); assay: Inhibition of CDK9; how it was run: as §2
[40] = tested on: Rattus norvegicus; assay: AUC in rat at 25 mg/kg, po; details: plasma
[41] = tested on: Rattus norvegicus; assay: Cmax in rat at 25 mg/kg, po; details: in vivo

Chain of Glycogen synthase kinase-3 beta (P49841 whole entry): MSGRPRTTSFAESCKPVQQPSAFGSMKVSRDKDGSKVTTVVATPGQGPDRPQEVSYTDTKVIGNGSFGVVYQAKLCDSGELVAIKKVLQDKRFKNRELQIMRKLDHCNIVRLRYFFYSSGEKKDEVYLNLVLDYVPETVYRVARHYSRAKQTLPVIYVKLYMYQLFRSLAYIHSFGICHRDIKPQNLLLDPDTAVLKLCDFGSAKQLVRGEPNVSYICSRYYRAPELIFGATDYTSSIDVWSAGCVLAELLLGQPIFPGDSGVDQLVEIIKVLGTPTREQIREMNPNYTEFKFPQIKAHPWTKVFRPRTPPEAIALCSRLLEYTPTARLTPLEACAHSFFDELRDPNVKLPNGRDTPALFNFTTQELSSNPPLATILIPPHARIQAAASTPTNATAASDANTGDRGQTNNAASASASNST
Chain of Dual specificity protein kinase CLK2 (P49760 whole entry): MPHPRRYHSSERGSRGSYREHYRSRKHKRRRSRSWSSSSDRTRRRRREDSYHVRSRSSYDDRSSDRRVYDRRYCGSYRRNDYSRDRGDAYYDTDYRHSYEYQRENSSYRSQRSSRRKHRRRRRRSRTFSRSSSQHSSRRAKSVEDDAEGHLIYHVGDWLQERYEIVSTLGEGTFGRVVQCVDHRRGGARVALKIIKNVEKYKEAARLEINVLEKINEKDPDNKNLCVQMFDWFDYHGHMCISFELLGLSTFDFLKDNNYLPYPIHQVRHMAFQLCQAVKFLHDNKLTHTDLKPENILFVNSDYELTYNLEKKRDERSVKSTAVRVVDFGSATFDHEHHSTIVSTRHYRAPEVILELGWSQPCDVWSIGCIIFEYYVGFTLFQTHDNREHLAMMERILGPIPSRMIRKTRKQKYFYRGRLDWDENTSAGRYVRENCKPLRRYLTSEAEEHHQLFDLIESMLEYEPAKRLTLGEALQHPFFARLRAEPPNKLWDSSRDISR
Chain of Serine/threonine-protein kinase PLK3 (Q9H4B4 whole entry): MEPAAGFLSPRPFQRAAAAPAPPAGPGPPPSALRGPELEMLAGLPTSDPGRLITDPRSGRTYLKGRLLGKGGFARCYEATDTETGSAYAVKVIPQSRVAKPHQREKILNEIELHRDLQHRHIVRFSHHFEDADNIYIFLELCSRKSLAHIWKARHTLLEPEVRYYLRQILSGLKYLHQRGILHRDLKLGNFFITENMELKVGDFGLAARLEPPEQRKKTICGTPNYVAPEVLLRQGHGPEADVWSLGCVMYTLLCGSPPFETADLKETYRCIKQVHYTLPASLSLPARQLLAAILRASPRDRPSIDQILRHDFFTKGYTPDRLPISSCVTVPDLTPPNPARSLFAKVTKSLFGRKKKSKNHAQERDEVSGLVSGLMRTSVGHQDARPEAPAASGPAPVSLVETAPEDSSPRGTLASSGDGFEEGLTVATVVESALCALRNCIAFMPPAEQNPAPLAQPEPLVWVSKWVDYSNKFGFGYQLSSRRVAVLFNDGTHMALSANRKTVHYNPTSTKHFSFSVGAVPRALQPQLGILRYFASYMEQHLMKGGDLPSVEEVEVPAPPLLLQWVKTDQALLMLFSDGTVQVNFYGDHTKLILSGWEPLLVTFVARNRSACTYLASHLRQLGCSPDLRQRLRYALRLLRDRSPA
Chain of Dual specificity protein kinase CLK1 (P49759 whole entry): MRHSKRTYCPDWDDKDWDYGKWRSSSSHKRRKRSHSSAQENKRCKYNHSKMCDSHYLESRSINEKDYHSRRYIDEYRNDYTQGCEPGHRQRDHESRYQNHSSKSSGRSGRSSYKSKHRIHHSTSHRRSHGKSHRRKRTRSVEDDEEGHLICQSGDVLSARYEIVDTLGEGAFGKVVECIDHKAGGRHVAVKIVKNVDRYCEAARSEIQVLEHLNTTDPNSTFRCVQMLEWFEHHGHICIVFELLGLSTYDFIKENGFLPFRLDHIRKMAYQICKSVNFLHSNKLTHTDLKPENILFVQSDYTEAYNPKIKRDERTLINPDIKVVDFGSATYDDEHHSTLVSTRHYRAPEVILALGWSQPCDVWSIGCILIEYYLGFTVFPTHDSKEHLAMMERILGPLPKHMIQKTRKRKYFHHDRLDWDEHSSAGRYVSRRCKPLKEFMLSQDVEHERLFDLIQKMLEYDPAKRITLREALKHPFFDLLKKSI
Chain of Mitogen-activated protein kinase 6 (Q16659 whole entry): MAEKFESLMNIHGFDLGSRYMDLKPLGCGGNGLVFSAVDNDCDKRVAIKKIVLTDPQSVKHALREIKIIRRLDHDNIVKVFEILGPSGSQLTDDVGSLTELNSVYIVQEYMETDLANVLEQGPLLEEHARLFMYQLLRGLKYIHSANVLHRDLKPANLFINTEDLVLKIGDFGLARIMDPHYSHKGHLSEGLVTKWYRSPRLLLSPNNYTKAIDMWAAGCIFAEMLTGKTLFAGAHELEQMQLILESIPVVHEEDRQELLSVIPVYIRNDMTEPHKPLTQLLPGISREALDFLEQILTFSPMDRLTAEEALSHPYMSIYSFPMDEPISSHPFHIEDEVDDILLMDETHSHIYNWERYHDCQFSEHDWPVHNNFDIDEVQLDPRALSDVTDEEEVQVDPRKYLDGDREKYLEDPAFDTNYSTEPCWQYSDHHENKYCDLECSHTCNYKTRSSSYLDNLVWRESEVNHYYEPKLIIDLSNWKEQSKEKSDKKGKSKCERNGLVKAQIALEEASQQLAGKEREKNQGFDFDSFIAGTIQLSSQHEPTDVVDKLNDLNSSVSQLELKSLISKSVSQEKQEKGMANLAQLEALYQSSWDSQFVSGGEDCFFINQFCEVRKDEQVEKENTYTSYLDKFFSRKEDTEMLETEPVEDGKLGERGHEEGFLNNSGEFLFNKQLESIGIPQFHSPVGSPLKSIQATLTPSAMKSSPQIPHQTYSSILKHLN
Chain of Dual specificity protein kinase TTK (P33981 whole entry): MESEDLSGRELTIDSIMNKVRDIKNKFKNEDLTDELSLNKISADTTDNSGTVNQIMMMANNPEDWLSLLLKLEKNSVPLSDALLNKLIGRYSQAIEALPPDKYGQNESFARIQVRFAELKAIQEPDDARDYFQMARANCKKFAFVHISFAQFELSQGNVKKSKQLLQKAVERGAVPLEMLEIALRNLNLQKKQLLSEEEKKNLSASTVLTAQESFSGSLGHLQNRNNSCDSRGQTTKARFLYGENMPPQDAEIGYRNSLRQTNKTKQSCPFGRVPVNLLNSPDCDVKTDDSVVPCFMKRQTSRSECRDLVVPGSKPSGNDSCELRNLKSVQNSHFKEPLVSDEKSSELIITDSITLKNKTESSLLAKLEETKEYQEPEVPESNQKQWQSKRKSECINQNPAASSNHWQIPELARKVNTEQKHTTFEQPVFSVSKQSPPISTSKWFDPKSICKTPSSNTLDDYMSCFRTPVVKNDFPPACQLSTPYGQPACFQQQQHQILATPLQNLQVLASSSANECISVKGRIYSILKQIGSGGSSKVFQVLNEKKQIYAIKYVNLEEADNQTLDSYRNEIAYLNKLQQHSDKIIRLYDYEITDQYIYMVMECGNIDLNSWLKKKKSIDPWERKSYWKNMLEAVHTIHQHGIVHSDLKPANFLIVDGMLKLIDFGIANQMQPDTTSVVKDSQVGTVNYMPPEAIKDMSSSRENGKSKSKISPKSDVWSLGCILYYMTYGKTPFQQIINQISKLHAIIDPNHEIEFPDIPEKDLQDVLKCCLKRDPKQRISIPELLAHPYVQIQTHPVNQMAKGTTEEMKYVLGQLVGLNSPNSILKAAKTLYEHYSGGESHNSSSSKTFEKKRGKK
Chain of Cyclin-dependent kinase 3 (Q00526 whole entry): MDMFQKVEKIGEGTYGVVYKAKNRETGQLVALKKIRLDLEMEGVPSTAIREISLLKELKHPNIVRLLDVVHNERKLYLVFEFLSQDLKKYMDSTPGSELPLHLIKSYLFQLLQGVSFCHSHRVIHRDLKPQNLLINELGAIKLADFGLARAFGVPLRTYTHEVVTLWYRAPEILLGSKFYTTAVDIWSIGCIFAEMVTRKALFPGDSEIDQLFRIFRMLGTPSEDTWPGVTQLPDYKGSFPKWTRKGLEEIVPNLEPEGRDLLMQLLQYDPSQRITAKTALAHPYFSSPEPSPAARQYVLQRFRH
Chain of Aurora kinase C (Q9UQB9 whole entry): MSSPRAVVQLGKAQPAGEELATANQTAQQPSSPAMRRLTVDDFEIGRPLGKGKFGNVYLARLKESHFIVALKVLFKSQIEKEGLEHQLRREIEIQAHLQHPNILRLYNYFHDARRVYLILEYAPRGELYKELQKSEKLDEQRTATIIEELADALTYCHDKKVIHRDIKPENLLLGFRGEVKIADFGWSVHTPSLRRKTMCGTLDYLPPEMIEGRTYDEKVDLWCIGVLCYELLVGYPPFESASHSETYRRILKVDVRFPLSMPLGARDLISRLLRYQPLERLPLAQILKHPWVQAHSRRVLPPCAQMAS

In the case of Nc1nc(NCCNc2ncc(-c3ncc[nH]3)c(-c3ccc(Cl)cc3Cl)n2)ccc1[N+](=O)[O-], the IC50 [1] is reported as 0.56 nM.

Compound Cn1cc(C2=C(N3CCOCC3)C(=O)NC2=O)c2ccccc21 has an IC50 [1] of 8200 nM.

With COc1cccc(C2=C(c3c(C)n(C)c4ccccc34)C(=O)NC2=O)c1 the IC50 [1] was 220 nM.

Work on COc1cccc(C2=C(c3cn(C)c4cc(C)ccc34)C(=O)NC2=O)c1 yielded an IC50 [1] of 35 nM and an IC50 [2] of 2900 nM.

Cn1cc(C2=C(Oc3ccccc3)C(=O)NC2=O)c2ccccc21 gave an IC50 [1] of 2800 nM.

In the case of Cn1cc(C2=C(N(C(=O)OC(C)(C)C)c3ccccc3)C(=O)NC2=O)c2ccccc21, the IC50 [1] is reported as 3100 nM.

COc1cccc(C2=C(c3cn(C)c4cccc(OC)c34)C(=O)NC2=O)c1 gave an IC50 [1] of 1300 nM.

For COc1cccc(C2=C(c3cn(C)c4cc(F)ccc34)C(=O)NC2=O)c1, the IC50 [1] was 31 nM and the IC50 [2] was 4200 nM.

COc1cccc(C2=C(c3cn(C)c4ccc(Cl)cc34)C(=O)NC2=O)c1 showed an IC50 [1] of 6.4 nM and an IC50 [2] of 1400 nM.

With Cn1cc(C2=C(c3cccc(NCCCO)c3)C(=O)NC2=O)c2ccccc21 the IC50 [1] was 1 nM and the IC50 [2] was 740 nM.

In the case of Cn1cc(C2=C(c3ccc(-c4ccccc4)cc3)C(=O)NC2=O)c2ccccc21, the IC50 [1] is reported as 730 nM.

Cn1cc(C2=C(Sc3ccccc3)C(=O)NC2=O)c2ccccc21 gave an IC50 [1] of 2000 nM.

Compound Cn1cc(C2=C(Nc3ccccc3)C(=O)NC2=O)c2ccccc21 has an IC50 [1] of 350 nM.

In the case of COc1ccc(C2=C(c3cn(C)c4ccccc34)C(=O)NC2=O)cc1OC, the IC50 [1] is reported as 6.6 nM and the IC50 [2] is reported as 6600 nM.

With COc1ccc(OC)c(C2=C(c3cn(C)c4ccccc34)C(=O)NC2=O)c1 the IC50 [1] was 22 nM and the IC50 [2] was 380 nM.

For Cn1cc(C2=C(c3cccnc3)C(=O)NC2=O)c2ccccc21, the IC50 [1] was 42 nM and the IC50 [2] was > 30000 nM.

Compound CN(C)c1nc2ccc1CCCN1C=C(C3=C(C(=O)NC3=O)c3cn(c4ccccc34)CCC2)N2C=CC=CC12 (stereo not drawn) has an IC50 [1] of 7 nM.

In the case of COc1ccc(C2=C(c3cn(C)c4ccccc34)C(=O)NC2=O)c(OC)c1, the IC50 [1] is reported as 2.4 nM and the IC50 [2] is reported as 5500 nM.

Work on Cn1cc(C2=C(c3c4n(c5ccccc35)CCN(C(N)=S)C4)C(=O)NC2=O)c2ccccc21 yielded an IC50 [1] of 10 nM and an IC50 [2] of 1050 nM.

In the case of COc1cccc(C2=C(c3cn(C)c4ccccc34)C(=O)NC2=O)c1, the IC50 [1] is reported as 90 nM, the IC50 [2] is reported as 6000 nM and the Cmax [3] is reported as “BLD”. For the same compound, the solubility [4] was < 0.5 µg/mL and the AUC [5] was “BLD”.

In the case of Cn1cc(C2=C(c3ccccc3Cl)C(=O)NC2=O)c2ccccc21, the IC50 [1] is reported as 3.6 nM and the IC50 [2] is reported as 760 nM.

For Cn1cc(C2=C(c3cccs3)C(=O)NC2=O)c2ccccc21, the IC50 [1] was 22 nM and the IC50 [2] was 8900 nM.

In the case of Cn1cc(C2=C(c3cccc(N)c3)C(=O)NC2=O)c2ccccc21, the IC50 [1] is reported as 1.8 nM and the IC50 [2] is reported as 1900 nM.

Cn1cc(C2=C(c3cccc(OCC(O)CO)c3)C(=O)NC2=O)c2cc(F)ccc21 (racemic) gave an IC50 [1] of 1.8 nM, an IC50 [2] of 2200 nM and a solubility [4] of 2.8 µg/mL (≈ 6.82 µM).

Work on Cn1cc(C2=C(c3cccc(NCC(O)CO)c3)C(=O)NC2=O)c2cc(F)ccc21 (racemic) yielded a Kd [6] of 5600 nM, a Kd [7] of 6700 nM and a Kd [8] of 6800 nM. It also gave a Kd [9] of 14000 nM, a Kd [10] of 23000 nM and a Kd [11] of 23000 nM. For the same compound, the Kd [12] was 40000 nM, the Kd [13] was 40000 nM and the Kd [14] was 40000 nM. For the same compound, the Kd [15] was 40000 nM, the Kd [16] was 40000 nM and the Kd [17] was 40000 nM. It also gave a Kd [18] of 40000 nM, a Kd [19] of 40000 nM and a Kd [20] of 40000 nM. The Activity [21] was “Active”, the Activity [22] was “Active” and the Activity [23] was “Active”. The Activity [24] was “Active”, the Kd [25] was 1.5 nM and the Kd [26] was 10 nM. The IC50 [2] was 400 nM, the solubility [4] was 104 µg/mL (≈ 254 µM) and the Kd [27] was 16 nM. The Kd [28] was 32 nM, the Kd [29] was 41 nM and the Kd [30] was 69 nM. For the same compound, the Kd [31] was 80 nM, the Kd [32] was 87 nM and the Kd [33] was 110 nM. For the same compound, the Kd [34] was 110 nM, the Kd [35] was 150 nM and the Kd [36] was 230 nM. For the same compound, the Kd [37] was 310 nM, the Kd [38] was 320 nM and the Kd [39] was 410 nM.

Cn1cc(C2=C(c3cccc(NCC(O)CO)c3)C(=O)NC2=O)c2cc(Cl)ccc21 (racemic) showed an IC50 [1] of 0.4 nM, an IC50 [2] of 260 nM and a solubility [4] of 42 µg/mL (≈ 98.6 µM). It also gave an AUC [40] of 100 ng·h/mL and a Cmax [41] of 110 ng/mL.
